How the values were obtained:
Format in all cases: functional
[1] = Antiproliferative activity against multidrug-resistant P-gp expressing human KBVIN cells by sulforhodamine B assay
In short: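 Vincristine-resistant KB subline kept in 100 nM vincristine, then grown 7–10 days without it before testing. RPMI 1640 with 10% FBS, 37 °C, 5% CO2. 3–5 × 10³ cells/well exposed 72 h to a concentration series, paclitaxel as assay control. SRB staining after TCA fixation, A515 read. GI50 is the 50% absorbance reduction versus untreated cells; three or more experiments.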

KB = assay: Antiproliferative activity against human KB cells by sulforhodamine B assay
In short: (§1)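 Cells in RPMI 1640 (25 mM HEPES, 2 mM L-glutamine, 10% heat-inactivated FBS, antibiotics) at 37 °C, 5% CO2. Seeded at 3–5 × 10³/well with graded concentrations, paclitaxel as assay control, for 72 h. TCA-fixed, stained with 0.04% SRB, dye dissolved in 10 mM Tris, A515 read. GI50 is the concentration halving absorbance versus untreated cells; three or more experiments.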

A549 = assay: Antiproliferative activity against human A549 cells by sulforhodamine B assay; in short: as §1
DU-145 = assay: Antiproliferative activity against human DU145 cells by sulforhodamine B assay; in short: as §1
[2] = Selectivity ratio of GI50 for human KB cells to GI50 for multidrug-resistant P-gp expressing human KBVIN cells
In short: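 Ratio of GI50 in parental KB to GI50 in P-gp-overexpressing KB-VIN. […] KB-VIN cells were grown 7–10 days without vincristine before the assay.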

| GI50 (KB) [µM] | GI50 (A549) [µM] | GI50 (DU-145) [µM] | Compound | GI50 [1] [µM] | RatioGI50 [2] |
| --- | --- | --- | --- | --- | --- |
| > 20 | > 20 | > 20 | C=C1[C@H]2C[C@@H]3C4N5C[C@]6(C)CCC[C@@]47[C@@H]6[C@@H]5C[C@]3([C@@H]1OC(C)=O)[C@H]7[C@H]2O | > 20 | >20 |
| > 20 | > 20 | > 20 | C=C1[C@H]2C[C@@H]3C4N5C[C@]6(C)CCC[C@@]47[C@@H]6[C@@H]5C[C@]3([C@@H]1OC(C)=O)[C@H]7[C@H]2OC(C)=O | > 20 | >20 |
| > 20 | > 20 | > 20 | C=C1[C@H]2C[C@@H]3C4N5C[C@]6(C)CCC[C@@]47[C@@H]6[C@@H]5C[C@]3([C@@H]1O)[C@H]7[C@H]2OC(=O)c1ccccc1 | > 20 | >20 |
| > 20 | > 20 | > 20 | C=C1[C@H]2C[C@@H]3C4N5C[C@]6(C)CCC[C@@]47[C@@H]6[C@@H]5C[C@]3([C@@H]1OC(=O)c1ccccc1)[C@H]7[C@H]2O | > 20 | >20 |
| 6 | 8.4 | 9.3 | C=C1[C@H]2C[C@@H]3C4N5C[C@]6(C)CCC[C@@]47[C@@H]6[C@@H]5C[C@]3([C@@H]1OC(=O)c1ccccc1)[C@H]7[C@H]2OC(=O)c1ccccc1 | 7.5 | 0.8 |
| > 20 | > 20 | > 20 | C=C1[C@H]2C[C@@H]3C4N5C[C@]6(C)CCC[C@@]47[C@@H]6[C@@H]5C[C@]3([C@@H]1O)[C@H]7[C@H]2OC(=O)c1ccc(OC)cc1 | > 20 | >20 |
| 5.3 | 6.7 | 7.1 | C=C1[C@H]2C[C@@H]3C4N5C[C@]6(C)CCC[C@@]47[C@@H]6[C@@H]5C[C@]3([C@@H]1OC(=O)c1ccc(OC)cc1)[C@H]7[C@H]2OC(=O)c1ccc(OC)cc1 | 5.2 | 1 |
| 10 | 10 | 10 | C=C1[C@H]2C[C@@H]3C4N5C[C@]6(C)CCC[C@@]47[C@@H]6[C@@H]5C[C@]3([C@@H]1O)[C@H]7[C@H]2OC(=O)c1ccc([N+](=O)[O-])cc1 | 10 | 10 |
| > 20 | > 20 | > 20 | C=C1[C@H]2C[C@@H]3C4N5C[C@]6(C)CCC[C@@]47[C@@H]6[C@@H]5C[C@]3([C@@H]1OC(=O)c1ccc([N+](=O)[O-])cc1)[C@H]7[C@H]2O | > 20 | >20 |
| 5.3 | 6.9 | 1 | C=C1[C@H]2C[C@@H]3C4N5C[C@]6(C)CCC[C@@]47[C@@H]6[C@@H]5C[C@]3([C@@H]1OC(=O)c1ccc([N+](=O)[O-])cc1)[C@H]7[C@H]2OC(=O)c1ccc([N+](=O)[O-])cc1 | 5.5 | 0.96 |
| > 20 | > 20 | > 20 | C=C1[C@H]2C[C@@H]3C4N5C[C@]6(C)CCC[C@@]47[C@@H]6[C@@H]5C[C@]3([C@@H]1O)[C@H]7[C@H]2OC(=O)c1ccccc1C(F)(F)F | > 20 | >20 |
| > 20 | > 20 | > 20 | C=C1[C@H]2C[C@@H]3C4N5C[C@]6(C)CCC[C@@]47[C@@H]6[C@@H]5C[C@]3([C@@H]1O)[C@H]7[C@H]2OC(=O)c1cccc(C(F)(F)F)c1 | > 20 | >20 |
| 10 | 10 | 10 | C=C1[C@H]2C[C@@H]3C4N5C[C@]6(C)CCC[C@@]47[C@@H]6[C@@H]5C[C@]3([C@@H]1O)[C@H]7[C@H]2OC(=O)c1ccc(C(F)(F)F)cc1 | 10 | 10 |
| 10 | 10 | 10 | C=C1[C@H]2C[C@@H]3C4N5C[C@]6(C)CCC[C@@]47[C@@H]6[C@@H]5C[C@]3([C@@H]1O)[C@H]7[C@H]2OC(=O)c1ccc(OC(F)(F)F)cc1 | 10 | 10 |
| > 20 | > 20 | > 20 | C=C1[C@H]2C[C@@H]3C4N5C[C@]6(C)CCC[C@@]47[C@@H]6[C@@H]5C[C@]3([C@@H]1O)[C@H]7[C@H]2OC(=O)c1cccnc1 | > 20 | >20 |
| > 20 | > 20 | > 20 | C=C1[C@H]2C[C@@H]3C4N5C[C@]6(C)CCC[C@@]47[C@@H]6[C@@H]5C[C@]3([C@@H]1O)[C@H]7[C@H]2OC(=O)c1ccc(F)cc1 | > 20 | >20 |
| > 20 | > 20 | > 20 | C=C1[C@H]2C[C@@H]3C4N5C[C@]6(C)CCC[C@@]47[C@@H]6[C@@H]5C[C@]3([C@@H]1OC(=O)c1ccc(F)cc1)[C@H]7[C@H]2O | > 20 | >20 |
| 5.2 | 8.1 | 6.8 | C=C1[C@H]2C[C@@H]3C4N5C[C@]6(C)CCC[C@@]47[C@@H]6[C@@H]5C[C@]3([C@@H]1OC(=O)c1ccc(F)cc1)[C@H]7[C@H]2OC(=O)c1ccc(F)cc1 | 7.1 | 0.73 |
| 4.1 | 5.5 | 6.2 | C=C1[C@H]2C[C@@H]3C4N5C[C@]6(C)CCC[C@@]47[C@@H]6[C@@H]5C[C@]3([C@@H]1OC(=O)/C=C/c1cccc(C(F)(F)F)c1)[C@H]7[C@H]2OC(=O)/C=C/c1cccc(C(F)(F)F)c1 | 3.1 | 1.3 |
| > 20 | > 20 | > 20 | C=C1[C@H]2C[C@@H]3C4N5C[C@]6(C)CCC[C@@]47[C@@H]6[C@@]5(O)C[C@]3([C@@H]1OC(=O)c1cccnc1)[C@H]7[C@H]2O | > 20 | >20 |
| > 20 | > 20 | > 20 | C=C1[C@H]2C[C@@H]3C4N5C[C@]6(C)CCC[C@@]47[C@@H]6[C@@]5(O)C[C@]3([C@@H]1OC(=O)c1cccnc1)[C@H]7[C@H]2OC(=O)c1cccnc1 | > 20 | >20 |
| > 20 | > 20 | > 20 | C=C1[C@H]2C[C@@H]3C4N5C[C@]6(C)CCC[C@@]47[C@@H]6[C@@]5(O)C[C@]3([C@@H]1OC(=O)CC)[C@H]7[C@H]2O | > 20 | >20 |
| > 20 | > 20 | > 20 | C=C1[C@H]2C[C@@H]3C4N5C[C@]6(C)CCC[C@@]47[C@@H]6[C@@]5(O)C[C@]3([C@@H]1OC(=O)CC)[C@H]7[C@H]2OC(=O)CC | > 20 | >20 |
| 6.6 | 6.4 | 6 | C=C1[C@H]2C[C@@H]3C4N5C[C@]6(C)CCC[C@@]47[C@@H]6[C@@]5(O)C[C@]3([C@@H]1O)[C@H]7[C@H]2OC(c1ccccc1)(c1ccccc1)c1ccccc1 | 5.2 | 1.3 |
| > 20 | > 20 | > 20 | CC1[C@H]2C[C@@H]3C4N5C[C@]6(C)CCC[C@@]47[C@@H]6[C@@]5(O)C[C@]3([C@@H]1O)[C@H]7[C@H]2O (stereo not given in full) | > 20 | >20 |
| > 20 | > 20 | > 20 | C=C1[C@H]2C[C@H]3C4N(Cc5ccccc5)C[C@]5(C)CCC[C@]46[C@H]([C@H]2O)C3(CC(=O)[C@H]56)[C@@H]1O (stereo not given in full) | > 20 | >20 |

| Compound | GI50 (KB) [µM] | GI50 (A549) [µM] | GI50 (DU-145) [µM] | GI50 [1] [µM] | RatioGI50 [2] |
| --- | --- | --- | --- | --- | --- |
| C=C1[C@H]2C[C@@]3([C@@H]1OC(=O)c1ccccc1)[C@@H](C[C@@H]2OC(=O)c1ccccc1)[C@@]12C4[C@@H]3C[C@@H]1[C@@](C)(CC[C@@H]2OC(=O)c1ccccc1)CN4CC | > 20 | > 20 | > 20 | > 20 | >20 |
| C=C1[C@H]2C[C@@]3([C@@H]1OC(=O)c1ccccc1)[C@@H](C[C@@H]2OC(=O)c1ccccc1)[C@@]12C4[C@@H]3C[C@@H]1[C@@](C)(CC[C@@H]2O)CN4CC | > 20 | > 20 | > 20 | > 20 | >20 |
| C=C1[C@H]2C[C@@]3(C4C[C@@H]5C6(C)CCC7O[C@H]6N(CC)C4C75[C@@H]3C[C@@H]2O)[C@@H]1O | > 20 | > 20 | > 20 | > 20 | >20 |
| C=C1[C@H]2C[C@@]3(C4C[C@@H]5C6(C)CCC7O[C@H]6N(CC)C4C75[C@@H]3C[C@@H]2OC(C)=O)[C@@H]1OC(C)=O | > 20 | > 20 | > 20 | > 20 | >20 |

Reference: ChEMBL document CHEMBL3400028, “Evaluation of Aconitum diterpenoid alkaloids as antiproliferative agents” (2015)
